Measured values published in ChEMBL document CHEMBL4732081, “Development of prohibitin ligands against osteoporosis” (Eur J Med Chem, 2021).
The source made the active and inactive calls. No cut-off for these calls is given here.

How the values were obtained:
[1] = Inhibition of osteoclastogenesis in human bone marrow derived CD14+ pre-osteoclasts assessed as blocked of osteoclast differentiation in presence of M-CSF and RANKL at 1 uM measured after 11 days by TRAP staining method relative to control; type: functional; conditions: 264 h, time 11 day
Procedure, shortened: (§1)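 Human CD14+ cells came from donor PBMCs by Ficoll centrifugation (500g, 25 min) and CD14 microbead MACS selection. They were seeded at 45 x 10^4 cells/well in α-MEM, 10% FCS, 25 ng/ml hM-CSF. From day 3, medium with 25 ng/ml hM-CSF and 100 ng/ml hRANKL ± compound was changed twice weekly; about 11 days. TRAP-stained multinucleated cells were counted, as % vs RANKL positive control. Monocyte lots differed between series.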

[2] = Inhibition of osteoclastogenesis in human […] CD14+ pre-osteoclasts assessed as blocked of osteoclast differentiation in presence of M-CSF and RANKL at 10 uM measured after 11 days by TRAP staining method relative to control; type: functional; conditions: 264 h, time 11 day; procedure, shortened: as §1
[3] = Inhibition of osteoclastogenesis in human bone marrow derived CD14+ pre-osteoclasts assessed as blocked of osteoclast differentiation in presence of M-CSF and RANKL at 5 uM measured after 11 days by TRAP staining method relative to control; type: functional; conditions: 264 h, time 11 day; procedure, shortened: as §1
[4] = Cytotoxicity against human bone marrow derived CD14+ pre-osteoclasts upto 10 uM; type: tissue-based; conditions: osteoclast
Monocyte [5] = assay: Effect on p38 expression in human M-CSF treated human bone marrow derived CD14+ monocytes at 10 uM preincubated for 4 hrs followed by IL-6 stimulation and measured after 15 mins by Western blot assay; type: functional, tissue-based; conditions: time 4.25 hrs
Procedure, shortened: (§2)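 Human CD14+ monocytes were cultured 3 days with 25 ng/ml M-CSF. They were then treated with vehicle or 10 µM compound for 4 h without FBS and M-CSF, and stimulated with IL-6 (25 ng/mL) for 15 min. Equal-protein lysates were run on SDS-PAGE and transferred to PVDF. Blots were probed overnight at 4°C with primary antibodies, with fluorescent secondary detection.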

[6] = biological target: MAP kinase p38 (Homo sapiens) (UniProt O15264+Q15759+Q16539+P53778); assay: Effect on p38 phosphorylation in human M-CSF treated human bone marrow derived CD14+ monocytes at 10 uM preincubated for 4 hrs followed by IL-6 stimulation and measured after 15 mins by Western blot assay; conditions: Monocyte, time 4.25 hrs; procedure, shortened: as §2
Monocyte [7] = assay: Effect on ERK expression in human M-CSF treated human bone marrow derived CD14+ monocytes at 10 uM preincubated for 4 hrs followed by IL-6 stimulation and measured after 15 mins by Western blot assay; type: functional; conditions: time 4.25 hrs; procedure, shortened: as §2
Monocyte [8] = assay: Effect on ERK phosphorylation in human M-CSF treated human bone marrow derived CD14+ monocytes at 10 uM preincubated for 4 hrs followed by IL-6 stimulation and measured after 15 mins by Western blot assay; conditions: time 4.25 hrs; procedure, shortened: as §2
[9] = biological target: Signal transducer and activator of transcription 3 (Homo sapiens) (UniProt P40763); assay: Inhibition of STAT3 phosphorylation at Ser-727 in human M-CSF treated human bone marrow derived CD14+ monocytes at 10 uM preincubated for 4 hrs followed by IL-6 stimulation and measured after 15 mins by Western blot assay; conditions: Monocyte, time 4.25 hrs; procedure, shortened: as §2
Sequence of Signal transducer and activator of transcription 3 (Homo sapiens) (P40763 whole entry): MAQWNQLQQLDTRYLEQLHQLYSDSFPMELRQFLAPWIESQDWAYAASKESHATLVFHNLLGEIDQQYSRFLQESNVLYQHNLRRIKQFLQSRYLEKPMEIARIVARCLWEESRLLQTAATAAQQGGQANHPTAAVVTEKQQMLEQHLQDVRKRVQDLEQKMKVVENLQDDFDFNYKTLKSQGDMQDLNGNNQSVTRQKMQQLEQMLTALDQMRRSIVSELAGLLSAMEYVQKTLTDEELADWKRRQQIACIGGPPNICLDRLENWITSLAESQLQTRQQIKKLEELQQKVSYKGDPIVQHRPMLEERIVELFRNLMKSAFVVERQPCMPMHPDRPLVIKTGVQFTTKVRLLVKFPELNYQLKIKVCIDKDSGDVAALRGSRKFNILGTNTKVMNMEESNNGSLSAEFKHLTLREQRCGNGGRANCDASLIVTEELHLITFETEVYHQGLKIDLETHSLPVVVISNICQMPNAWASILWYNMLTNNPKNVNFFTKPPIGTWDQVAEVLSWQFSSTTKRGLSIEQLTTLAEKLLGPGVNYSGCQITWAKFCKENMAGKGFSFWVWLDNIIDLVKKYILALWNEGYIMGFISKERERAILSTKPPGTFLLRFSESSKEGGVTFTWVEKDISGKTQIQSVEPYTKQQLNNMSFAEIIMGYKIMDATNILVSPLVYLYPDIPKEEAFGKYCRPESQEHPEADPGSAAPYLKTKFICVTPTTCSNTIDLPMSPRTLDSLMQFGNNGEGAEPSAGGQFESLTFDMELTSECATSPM

Monocyte [10] = assay: Inhibition of osteoclastogenesis in human bone marrow derived CD14+ monocytes assessed as decrease in RANKL-induced Cathepsin K mRNA expression at 1 to 10 uM measured after 4 days by qRT-PCR method; type: functional; conditions: dose 1-10 µM, time 4.0 day
Procedure, shortened: (§3)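 CD14+ cells were seeded and, from day 3, treated with 25 ng/ml hM-CSF and 100 ng/ml hRANKL ± compound for 4 days. Target mRNA was measured by qRT-PCR, normalized to GAPDH, with comparative Ct quantification. Each assay was performed in triplicate.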

Monocyte [11] = assay: Inhibition of osteoclastogenesis in human bone marrow derived CD14+ monocytes assessed as decrease in RANKL-induced TRAP mRNA expression at 1 to 10 uM measured after 4 days by qRT-PCR method; type: functional; conditions: dose 1-10 µM, time 4.0 day; procedure, shortened: as §3
Monocyte [12] = assay: Inhibition of osteoclastogenesis in human bone marrow derived CD14+ monocytes assessed as decrease in RANKL-induced NFATc1 mRNA expression at 1 to 10 uM measured after 4 days by qRT-PCR method; type: functional; conditions: dose 1-10 µM, time 4.0 day; procedure, shortened: as §3

| Compound | inhibition at 1 µM [1] | inhibition at 10 µM [2] | inhibition at 5 µM [3] | further results |
| --- | --- | --- | --- | --- |
| CCCCC1CCCN(C(C)C)/C1=N/S(=O)(=O)c1ccc(C)cc1 (centres undefined) | 31.9% | 80.6% |  |  |
| COc1ccc(S(=O)(=O)/N=C(\CC2CCCCC2)N(C(C)C)C2CCCC2)cc1 | -86% | 99% | 26% |  |
| C[C@@H]1CCC[C@H](C)N1/C(CC1CCCCC1)=N/S(=O)(=O)C(F)(F)F | -1.1% | 96.1% |  |  |
| C[C@@H]1CCC[C@H](C)N1/C(CC1CCCCC1)=N/S(=O)(=O)C[C@@]12CCC(CC1=O)C2(C)C | -1.5% | 57.5% |  |  |
| Cc1ccc(S(=O)(=O)/N=C(\C=C2CCCCC2)N2[C@H](C)CCC[C@@H]2C)cc1 | 25.5% | 23.3% |  |  |
| COc1ccc(S(=O)(=O)/N=C(\CC2CCCCC2)N(C(C)C)C2CCSCC2)cc1 | -10% | 93% | 53% |  |
| COc1ccc(S(=O)(=O)/N=C(\CC2CCCCC2)N2[C@H](C)CCC[C@@H]2C)cc1 |  | 98% | 62% |  |
| CC(C)S(=O)(=O)/N=C(\CC1CCCCC1)N1[C@H](C)CCC[C@@H]1C | 1.6% | 12.6% |  |  |
| Cc1ccc(S(=O)(=O)/N=C2\CCCCN2C(C)C)cc1 | 27.9% | 6.1% |  |  |
| Cc1ccc(S(=O)(=O)/N=C2\CCCCCN2C(C)C)cc1 | 27.1% | 39.3% |  |  |
| COc1ccc(S(=O)(=O)/N=C(\CC2CCCCC2)N(C(C)C)C2CCOCC2)cc1 | -14% | 39% | 28% |  |
| COc1ccc(S(=O)(=O)/N=C(\CC2CCCCC2)N(C(C)C)C2CCCCCC2)cc1 | -6% | 99% | 74% |  |
| C[C@@H]1CCC[C@H](C)N1/C(CC1CCCCC1)=N/S(=O)(=O)N(C)C | 11.8% | 68.4% |  |  |
| COc1ccc(S(=O)(=O)/N=C(\CC2CCCCC2)N(C(C)C)C2CCCCCCC2)cc1 | 5% | 100% | 88% | Activity [4]: Toxic |
| C[C@@H]1CCC[C@H](C)N1/C(CC1CCCCC1)=N/S(=O)(=O)c1ccccc1 | 3.3% | 97.9% |  |  |
| C[C@@H]1CCC[C@H](C)N1/C(CC1CCCCC1)=N/S(=O)(=O)c1ccccn1 | -20.2% | 44.9% |  |  |
| CCCCC/C(=N\S(=O)(=O)c1ccc(C)cc1)N1[C@H](C)CCC[C@@H]1C | 20.9% | 99.8% |  |  |
| Cc1ccc(S(=O)(=O)/N=C(\CC2CCCCC2)N2CCCC3CCCCC32)cc1 (centres undefined) | 33.1% | 78.9% |  |  |
| Cc1ccc(S(=O)(=O)/N=C(\CC2CCCC2)N2[C@H](C)CCC[C@@H]2C)cc1 | 32.7% | 91.5% |  |  |
| COc1ccc(S(=O)(=O)/N=C(\CC2CCCCC2)N2CCCCCC2)cc1 | -30% | 88% | 49% |  |
| Cc1ccc(S(=O)(=O)/N=C(\CC2CCCCC2)N2[C@H](C)CCC[C@@H]2C)cc1 | 35% | 97.9% | 72% | Activity (Monocyte [5]): inactive; Activity [6]: inactive; Activity (Monocyte [7]): inactive; Activity (Monocyte [8]): inactive; inhibition [9]: Active; inhibition (Monocyte [10]): Active; inhibition (Monocyte [11]): Active; inhibition (Monocyte [12]): Active |
| Cc1ccc(S(=O)(=O)/N=C(\C2CCCCC2)N2[C@H](C)CCC[C@@H]2C)cc1 | 22.8% | 24.1% |  |  |
| C[C@@H]1CCC[C@H](C)N1/C(CC1CCCCC1)=N/S(=O)(=O)c1cccnc1 | -23.6% | 56.1% |  |  |
| CCCCC1CCCCN(C(C)C)/C1=N/S(=O)(=O)c1ccc(C)cc1 (centres undefined) | 12.1% | 90.1% |  |  |
